“And” between values parts separate entries of the source, which are not always exact repeats. Identical values can stand only once.
Key:
[1] = target: T1, Vitamin D3 receptor (Sus scrofa) (UniProt A3RGC1); assay: Displacement of [3H]1-alpha,25-(OH)2D3 from VDR in pig intestinal mucosa at EC50 relative to 1-alpha,25-(OH)2D3; assay type: tissue-based
T1 sequence (whole entry): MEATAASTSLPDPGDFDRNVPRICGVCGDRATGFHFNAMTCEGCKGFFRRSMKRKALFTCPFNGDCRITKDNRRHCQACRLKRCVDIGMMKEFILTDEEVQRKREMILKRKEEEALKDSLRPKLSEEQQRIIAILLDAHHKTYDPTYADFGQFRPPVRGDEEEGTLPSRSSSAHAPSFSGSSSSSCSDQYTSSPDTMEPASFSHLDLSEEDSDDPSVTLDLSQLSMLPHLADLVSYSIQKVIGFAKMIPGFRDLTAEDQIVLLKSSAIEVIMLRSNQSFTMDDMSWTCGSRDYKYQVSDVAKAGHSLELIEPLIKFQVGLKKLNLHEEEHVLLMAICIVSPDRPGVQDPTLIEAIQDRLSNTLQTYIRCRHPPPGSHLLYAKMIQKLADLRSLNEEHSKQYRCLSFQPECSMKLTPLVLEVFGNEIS
Procedure, shortened: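 Binding to vitamin D receptor (VDR), […]. Values are mean ± SD, n = 3.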

[2] = system: MCF7; assay: Antiproliferative activity against human MCF7 cells at EC50 after 72 hrs by [3H]thymidine incorporation assay relative to 1-alpha,25-(OH)2D3; assay type: functional
Procedure, shortened: (§1)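 MCF-7 breast cancer cells; proliferation read by [³H]thymidine incorporation. Inhibition was scored at 10^-6 M, and the concentration giving half-maximal response was derived. Values are mean ± SD, n = 3.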

[3] = system: Mus musculus; assay: Toxicity in NMRI mouse assessed as induction of calcemic effect at 40 ug/kg, ip daily for 7 consecutive days measured after day 7 by colorimetric assay; assay type: organism-based; conditions: in vivo, 0.04 mg/kg
Procedure, shortened: (§2)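 Mice received a daily injection of compound. The calcemic effect was read as the percent increase in serum calcium levels.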

[4] = target: T1, Vitamin D3 receptor (Sus scrofa); assay: Ratio of 1-alpha,25-(OH)2D3 to compound affinity for binding to VDR in pig intestinal mucosa
[5] = system: Mus musculus; assay: Toxicity in NMRI mouse assessed as increase in serum calcium level at 100 ug/kg, ip daily for 7 consecutive days measured after day 7 by colorimetric assay; assay type: organism-based; conditions: in vivo, 0.1 mg/kg; procedure, shortened: as §2
[6] = system: MCF7; assay: Antiproliferative activity against human MCF7 cells at 1 uM after 72 hrs by [3H]thymidine incorporation assay; assay type: functional; procedure, shortened: as §1
[7] = system: Mus musculus; assay: Toxicity in NMRI mouse assessed as induction of calcemic effect at 100 ug/kg, ip daily for 7 consecutive days measured after day 7 by colorimetric assay; assay type: organism-based; conditions: in vivo, 0.1 mg/kg; procedure, shortened: as §2
[8] = system: MCF7; assay: Ratio of 1-alpha,25-(OH)2D3 to compound antiproliferative activity against human MCF7 cells at EC50 after 72 hrs by [3H]thymidine incorporation assay; assay type: functional
[9] = system: Mus musculus; assay: Toxicity in NMRI mouse assessed as induction of calcemic effect at 20 ug/kg, ip daily for 7 consecutive days measured after day 7 by colorimetric assay; assay type: organism-based; conditions: in vivo, 0.02 mg/kg; procedure, shortened: as §2
[10] = system: Mus musculus; assay: Toxicity in NMRI mouse assessed as increase in serum calcium level at 0.1 ug/kg, ip daily for 7 consecutive days measured after day 7 by colorimetric assay; assay type: organism-based; conditions: in vivo, 0.0001 mg/kg; procedure, shortened: as §2
[11] = Toxicity in ip dosed NMRI mouse assessed as maximum tolerable dose inducing minimal increase in serum calcium level administered daily for 7 consecutive days measured after day 7 by colorimetric assay; assay type: organism-based; conditions: in vivo

| Compound | Activity [1] | Activity [2] | further results |
| --- | --- | --- | --- |
| C[C@H](CCCC(C)(C)O)[C@H]1CC[C@H]2/C(=C/C=C3/C[C@@H](O)[C@@H]4O[C@@H]4C3)CCC[C@]12C | 0.4% | 1% | Activity [3]: Non-toxic |
| C[C@H](CCCC(C)(C)O)[C@H]1CC[C@H]2/C(=C/C=C3C[C@@H](O)C(O)[C@H](O)C3)CCC[C@]12C (stereo not given in full) [listing 1 of 2 here] | – | 5% | – |
| C[C@H](CCCC(C)(C)O)[C@H]1CC[C@H]2/C(=C/C=C3C[C@@H](O)C(O)[C@H](O)C3)CCC[C@]12C (stereo not given in full) [listing 2 of 2 here] | 20% and 10% | – | Ratio [4]: 5 and 10 |
| C[C@H](CCCC(C)(C)O)[C@H]1CC[C@H]2/C(=C/C=C3/C[C@@H](O)[C@H](O)[C@@H](O)C3)CCC[C@]12C | 0.4% | 5% | – |
| [H][C@@]12CC[C@]([H])([C@H](C)CCCC(C)(C)O)[C@@]1(C)CCC/C2=C\C=C1\C[C@@H](O)[C@H](O)[C@H](O)C1 (stereo not given in full) | – | 20% | Activity [5]: 13%; Activity [6]: 60%; Activity [7]: Non-toxic; Ratio [8]: 5 |
| C[C@H](CCCC(C)(C)O)[C@H]1CC[C@H]2/C(=C/C=C3\C[C@@H](O)[C@@H]4O[C@@H]4C3)CCC[C@]12C | 25% | 16% | Activity [9]: Non-toxic |
| C[C@H](CCCC(C)(C)O)[C@H]1CC[C@H]2/C(=C/C=C3\C[C@@H](O)[C@H](O)[C@@H](O)C3)CCC[C@]12C | 5% | 5% | – |
| C=C1/C(=C\C=C2/CCC[C@]3(C)[C@@H]([C@H](C)CCCC(C)(C)O)CC[C@@H]23)C[C@@H](O)C[C@@H]1O [CALCITRIOL] | – | – | Activity [10]: 27%; MTD at 7 days [11]: 0.0001 mg/kg/day |

From ChEMBL document CHEMBL1154266, “Synthesis, conformational analysis, and biological evaluation of 19-nor-vitamin D3 analogues with A-ring modifications” (J Med Chem, 2009)
